Measurements from different studies.
Each line is one published result; the experiments were not run side by side.
Target: 3-phosphoinositide-dependent protein kinase 1 (PDPK1, Homo sapiens, UniProt O15530)
Sequence (O15530 1-556, as in one of the studies): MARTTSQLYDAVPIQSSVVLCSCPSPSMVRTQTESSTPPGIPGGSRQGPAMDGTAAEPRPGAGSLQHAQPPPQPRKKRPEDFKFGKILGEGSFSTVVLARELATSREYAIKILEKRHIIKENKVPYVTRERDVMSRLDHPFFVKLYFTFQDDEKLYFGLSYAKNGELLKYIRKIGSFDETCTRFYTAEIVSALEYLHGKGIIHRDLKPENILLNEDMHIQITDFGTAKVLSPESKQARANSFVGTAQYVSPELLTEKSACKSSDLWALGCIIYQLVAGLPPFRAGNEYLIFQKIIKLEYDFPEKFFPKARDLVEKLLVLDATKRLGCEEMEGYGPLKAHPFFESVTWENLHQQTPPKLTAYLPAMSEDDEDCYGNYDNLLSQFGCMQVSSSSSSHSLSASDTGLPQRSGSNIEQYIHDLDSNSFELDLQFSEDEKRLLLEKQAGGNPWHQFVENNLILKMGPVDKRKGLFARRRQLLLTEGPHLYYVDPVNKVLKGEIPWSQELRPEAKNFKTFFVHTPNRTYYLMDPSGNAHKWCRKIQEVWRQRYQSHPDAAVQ

assay	conditions	measurement	value	SMILES
cell-free assay	0.5 µM	remaining signal	27%	CC(C)(C)c1nc2c3cc[nH]c(=O)c3c3cc(F)ccc3c2[nH]1
cell-free assay, competition with immobilised ligand	1 µM	remaining binding	94%	Cc1c(NC(=O)c2cc(C(N)=O)nc3cc(F)ccc23)c(C(F)(F)F)nn1Cc1ccc(C(C)(C)C)cc1
cell-free assay	0.5 µM	remaining signal	96.3%	C[S+]([O-])c1ccc(-c2nc(-c3ccncc3)c(-c3ccc(F)cc3)[nH]2)cc1 (stereo not shown)
enzyme activity, inhibitor	5 µM	remaining activity	101%	O=C(Nc1cnn(-c2csc(C(=O)NC3COC3)c2)c1)Nc1ccccc1Cl
enzyme activity, inhibitor	1 µM	remaining activity	105%	CC(C)(O)[C@H]1CC[C@H](Nc2ccc3ncc(-c4cccc(C(F)(F)F)c4)n3n2)CC1
cell-free assay	0.5 µM	remaining signal	86.4%	CS(=O)(=O)CCNCc1ccc(-c2ccc3ncnc(Nc4ccc(OCc5cccc(F)c5)c(Cl)c4)c3c2)o1
enzyme activity, inhibitor	10 µM	remaining activity	107%	Oc1cccc(-c2nc(N3CCOCC3)c3oc4ncccc4c3n2)c1
cell-free assay, competition with immobilised ligand	1 µM	remaining binding	97%	O=C1NC(c2ccccn2)Sc2ccccc21 (stereo not shown)
cell-free assay	0.5 µM	remaining signal	102%	O=C1NC(=O)c2cc(Nc3ccc(F)cc3)c(Nc3ccc(F)cc3)cc21
enzyme activity, inhibitor, radiometric	1 µM	remaining activity	82%	CC(C)(C)c1nc2c(s1)c1nc(N)ncc1c1ccc(NS(=O)(=O)c3c(F)cccc3F)c(F)c12
binding, competition with immobilised ligand	1 µM	remaining binding	89%	c1ccc(N2CCN(Cc3nc4ccccc4[nH]3)CC2)nc1
enzyme activity, inhibitor	10 µM	remaining activity	108%	CC(C)(C)C(=O)c1sc(NC2CCCCC2)nc1N
enzyme activity, inhibitor	5 µM	remaining activity	99.6%	O=C(Nc1cnn(-c2csc(C(=O)NC3COC3)c2)c1)Nc1c(F)cccc1Cl
cell-free assay	0.5 µM	remaining signal	89.4%	COc1ccc(COc2ccc(Cc3cnc(N)nc3N)cc2OC)cc1
cell-free assay, competition with immobilised ligand	0.1 µM	remaining binding	90%	COCCOc1nc(-c2ccc(Cl)nc2)nc2c1CN(C(=O)c1ncn3ccccc13)CC2
enzyme activity, inhibitor	10 µM	remaining activity	116%	CCN(CC)c1ccc(C2=NNC(=O)CC2C)cc1[N+](=O)[O-] (stereo not shown)
enzyme activity, inhibitor, FRET	1 µM	inhibition	4%	CN(C)C1CCN(CC#Cc2nn(C3CCCC3)c3nc(NCc4ccccc4)ncc23)C1 (stereo not shown)
binding, competition with immobilised ligand	1 µM	remaining binding	92%	O=C(N[C@H]1CCCCC/C=C\C2C[C@@]2(C(=O)O)NC(=O)[C@@H]2C[C@@H](Oc3ccncc3)CN2C1=O)OC1CCCC1 (stereo partly shown)
enzyme activity, inhibitor, radiometric	10 µM	remaining activity	76%	COc1cc(Nc2cnc(C#N)c(O[C@H](C)CN(C)C)n2)ncc1-c1cnn(C)c1
cell-free assay, competition with immobilised ligand	1 µM	remaining binding	87.8%	COc1cccc(CNC(=O)c2nc3scc(COCc4ccc(C(=O)O)cc4)c3c(=O)[nH]2)c1
enzyme activity, inhibitor	10 µM	remaining activity	92%	FC(F)c1nc2ccccc2n1-c1nc(N2CCOCC2)nc(N2CCOCC2)n1
cell-free assay, competition with immobilised ligand	0.1 µM	remaining binding	100%	CC(C)CC(=O)N1CCc2nc(-c3ccc(Br)cc3)nc(N(C)Cc3ccccc3)c2C1
enzyme activity, inhibitor	1 µM	activity vs control	90%	COc1cc(/C=C/C(=O)CC(=O)/C=C/c2ccc(O)c(OC)c2)ccc1O
cell-free assay, competition with immobilised ligand	1 µM	remaining binding	93.4%	CC(=O)C1=C(C)N(c2cccc(C(F)(F)F)c2)C(=O)N[C@@H]1c1ccc(C#N)nc1
enzyme activity, inhibitor	10 µM	remaining activity	106%	Nc1nc(NC2CCCCC2)sc1C(=O)c1ccccc1
